CAL PDZ FP-1: CAL PDZ (human) peptide binding inhibition | Q9HD26 | purified CAL PDZ, TMR-peptide fluorescence polarization, 1 h | inhibition, % at 24.9 µM | actives 0.92% (n = 300,000);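 active = mean inhibition of at least 30% with at least half of replicates also reaching 30%; inconclusive = no clear call, values can overlap the other calls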
Tn6 DDE FP: DD(E)-Tn6 binding inhibition, primary FP screen. AID 720509. actives 0.21% (n = 370,000). inhibition, % at 8.3 µM. P02675. Fibrin DD(E) TRITC-Tn6 fluorescence polarization displacement;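 active = inhibition above a per-campaign cutoff: mean of compounds within control limits plus 3 SD, cut at about 15% in these data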
CAL PDZ FP-2: human CAL PDZ-peptide interaction inhibition; inhibition, % at 20 µM; actives 0.02% (n = 330,000); purified CAL PDZ, TMR-peptide fluorescence polarization, 1 h; Q9HD26;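 active = highest replicate inhibition of at least 40%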
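System: purified tagged CAL PDZ domain construct (CerCALP). Schedule: 1 h incubation at room temperature before polarization reading. Medium: 25 mM sodium phosphate pH 7.4, 150 mM NaCl, TCEP, IgG, Thesit. Read-out: percent inhibition from loss of millipolarization. Measured by: FP readout, S and P plane fluorescence. Probe or stimulus: fluorescent TMR peptide probe.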
Tn7 DDE FP: disrupts Tn7 cyclic peptide binding to fibrin D-Dimer-E complex; actives 0.13% (n = 370,000); P02675; FP displacement of FITC-Tn7 peptide from fibrin DD(E); 0% = median of compound wells per plate; inhibition, % at 8.3 µM;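 active = inhibition above the mean of compounds falling within the control limits plus 3 SD of them, cut at about 14% in these data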
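assay system = human clot-derived fibrin DD(E) complex | quantity = Fibrin-DD(E) at 2 µM final | timing = 10 min preincubation, 3 h with tracer, room temperature | signal = fluorescence polarization | measure = percent inhibition | benchmarks = high control wells with 10 µM unlabelled Aha-Tn7 peptide (full inhibition) | replicates = singlicate testing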
ARNT-TACC3 inh: disrupts binding between human ARNT and TACC3; AlphaScreen His-ARNT PAS-B/GST-TACC3 binding, luminescence; TACC3 fragment carries E629A point mutation; Q9Y6A5; actives 0.66% (n = 390,000); inhibition, % at 9.99 µM; AID 623870;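 active = mean inhibition of replicates at least 50% and at least half of replicates each reaching 50%; inconclusive = half or more replicates reach 50% but mean below 50%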
GRK2 aptamer HTS: inhibitors of human GRK2 displacing RNA aptamer. bead flow cytometry, FAM-aptamer displacement from GRK2. actives 0.59% (n = 330,000). AID 488847. P25098. inhibition of aptamer binding, % at 10 µM;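 active = inhibition of aptamer binding above 40%, roughly 3 SD of noise, on plates passing a quality check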;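 also: median bead fluorescence of bound FAM aptamer so fluorescent compounds give negative values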
Target sequence (P25098 whole entry, looked up): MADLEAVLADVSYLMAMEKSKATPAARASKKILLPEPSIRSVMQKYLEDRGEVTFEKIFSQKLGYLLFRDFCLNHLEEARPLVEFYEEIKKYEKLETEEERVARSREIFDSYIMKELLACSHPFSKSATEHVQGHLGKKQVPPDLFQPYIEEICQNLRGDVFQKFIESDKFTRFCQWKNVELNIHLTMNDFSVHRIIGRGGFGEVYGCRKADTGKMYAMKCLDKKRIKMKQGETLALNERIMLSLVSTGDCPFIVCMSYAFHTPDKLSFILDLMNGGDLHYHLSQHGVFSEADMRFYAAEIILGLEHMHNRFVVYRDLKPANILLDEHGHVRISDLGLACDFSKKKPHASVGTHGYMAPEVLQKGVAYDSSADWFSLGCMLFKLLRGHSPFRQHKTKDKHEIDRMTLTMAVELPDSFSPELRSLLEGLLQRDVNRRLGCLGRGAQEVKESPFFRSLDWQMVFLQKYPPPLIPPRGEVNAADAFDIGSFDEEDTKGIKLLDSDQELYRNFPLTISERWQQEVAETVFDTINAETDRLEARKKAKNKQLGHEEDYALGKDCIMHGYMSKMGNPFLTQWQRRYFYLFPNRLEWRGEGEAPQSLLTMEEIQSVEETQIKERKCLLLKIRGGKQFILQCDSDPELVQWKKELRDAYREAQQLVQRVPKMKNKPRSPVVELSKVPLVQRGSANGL
GRK2 CP1: human GRK2 inhibition confirmation, cherry pick 1 | actives 4% (n = 2,000) | bead-bound GRK2, FAM-aptamer displacement, flow cytometry | aptamer displacement, % at 10 µM | shares compounds with GRK2 aptamer HTS;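 active = aptamer displacement above 40%, near three times the noise of non-fluorescent compounds, on plates passing quality checks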;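 also: negative values mostly reflect intrinsic compound fluorescence rather than true enhancement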
Aptamer quench 1: counter-screen for GRK2 aptamer inhibitors: fluorescent aptamer quenchers; 110 tested, under 10 active; Fluorescent RNA aptamer beads, quenching, flow cytometry; active compounds read high; shares compounds with GRK2 aptamer HTS; fluorescence change (kMESF span), kMESF (test concentration not listed); AID 504521;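 active = compounds whose bead fluorescence drops by more than 37 kMESF across the dose range, marking them as dye quenchers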
FAM quench CP1: aptamer fluorescence quenching in GRK2 counter-screen; shares compounds with GRK2 aptamer HTS; Carboxyfluorescein RNA aptamer on beads, flow cytometry quenching; active compounds read low; fluorescence response (% of DMSO), % at 10 µM; 2,000 tested, under 10 active;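 active = compounds that quench the bead-bound fluorescent RNA probe, cutting fluorescence to under half of the solvent control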;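 also: counterscreen run without GRK2 so only probe quenching by compound is measured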
GRK2 confirm 2: human GRK2 inhibition confirmation, cherry pick 2 | shares compounds with GRK2 aptamer HTS | bead-bound GRK2, FAM-aptamer displacement, flow cytometry | inhibition of aptamer binding, % at 10 µM | 360 tested, under 10 active | AID 504782;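 active = inhibition of aptamer binding above 40%, about triple the noise seen with nonglowing compounds, on plates passing quality control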;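 also: negative values mostly come from compounds that fluoresce themselves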
Aptamer quench3: aptamer fluorescence quenching in GRK2 counter-screen dose response; Streptavidin beads, FAM-RNA aptamer fluorescence quenching, flow cytometry; AID 504819; change in fluorescence (kMESF span), kMESF (concentration not given with the values); 25 tested, under 10 active; shares compounds with GRK2 aptamer HTS;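 active = compounds quenching the bead-bound labeled aptamer, with fluorescence dropping by more than 37 kMESF over the dose range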
FAM quench CP2: aptamer fluorescence quenching in GRK2 counter-screen; 360 tested, under 10 active; carboxyfluorescein RNA aptamer beads, flow cytometry quenching; active compounds read low; shares compounds with GRK2 aptamer HTS; fluorescence response vs DMSO, % at 10 µM;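 active = response vs DMSO under 50%, meaning signal dropped by over half, treated as fluorescence quencher; inconclusive = no clear call, values can overlap the other calls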;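 also: labelled aptamer on streptavidin beads without GRK2 as a quench counter-screen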
FAM quench DR: counter-screen for GRK2 aptamer binding inhibitors: aptamer fluorescence quenching; shares compounds with GRK2 aptamer HTS; Bead-bound FAM RNA aptamer fluorescence quenching, flow cytometry; active compounds read low; fluorescence ratio to DMSO, % at 11.1 µM; 35 tested, under 10 active; AID 588496;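 active = compounds that dim the fluorescent label, raw bead signal shifting by over 33 units between lowest and highest dose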
A number is an active result; – = inactive; ? = inconclusive; · = not tested or not shown. Compounds with a hit are over-represented: about 1.8% of the library has one in this group of screens.

SMILES	CAL PDZ FP-1	Tn6 DDE FP	CAL PDZ FP-2	Tn7 DDE FP	ARNT-TACC3 inh	GRK2 aptamer HTS	GRK2 CP1	FAM quench CP1	others
COc1cnn(-c2ccc(C)cc2)c(=O)c1Br	–	–	–	–	–	–	–	–
O=C(CCCCn1ccc(=O)[nH]c1=O)Nc1ccc(O)c(C(=O)O)c1	–	–	–	–	–	·	·	·
O=C(CSc1oc(-c2cccs2)nc1S(=O)(=O)c1ccc(F)cc1)NCC1CCCO1 (stereo not drawn)	·	–	–	–	·	42	–	–
CC(=O)C1=C(C)NC(=O)CC1c1ccccc1Cl (stereo not drawn)	–	–	–	–	·	48	–	–
COCCn1nnnc1C(c1ccccn1)N1CCN(c2cc(Cl)ccc2C)CC1 (stereo not drawn)	–	–	–	–	–	97	–	–
C=CCOc1ccc(C(c2c(C(=O)O)[nH]c3ccccc23)c2c(C(=O)O)[nH]c3ccccc23)cc1	–	–	–	–	–	79.0	–	–
CN1CCN(C(=O)C[C@H]2C[C@@H]3c4cc(NC(=O)NC5CCCCC5)ccc4O[C@@H]3[C@H](CO)O2)CC1	·	·	·	·	–	·	·	·
CCN1/C(=C/c2ccc3cc(C)ccc3[n+]2CC)Sc2ccc3sccc3c21	–	·	–	·	–	84	89	–	Aptamer quench 1=67
C[C@@H]1CN([C@H](C)CO)C(=O)c2cc(NS(=O)(=O)c3ccc(Cl)cc3)ccc2O[C@@H](C)CCCCO[C@H]1CN(C)C(=O)C1CCCCC1	·	·	·	·	–	·	·	·
COc1ccccc1CNC(=O)C1CCCN(S(=O)(=O)c2ccc3c(c2)C(C)(C)C(=O)N3C)C1 (stereo not drawn)	·	–	–	–	–	–	–	–
CCc1ccccc1NC(=O)CCS(=O)(=O)c1ccc(OC)cc1	–	–	–	–	–	53.0	–	–	Aptamer quench 1=–;Aptamer quench3=–
O=Cc1nc(-c2ccccc2Cl)n2ccccc12	–	–	–	–	–	45	–	–
NC(=O)CSc1cn(CCNC(=O)c2cccs2)c2ccccc12	·	–	–	–	–	–	·	·	GRK2 confirm 2=–;FAM quench CP2=–
O=C(C[C@H]1CC[C@@H]2[C@H](COC[C@H](O)CN2C(=O)Nc2ccc(Cl)cc2)O1)N1CCCCC1	·	·	·	·	–	·	·	·
COc1ccc(Cc2cc(NCc3ccccc3)c3ncn(C(C)C)c3c2)cc1	–	–	–	–	–	97	·	·	GRK2 confirm 2=–;FAM quench CP2=–
COc1ccccc1NC(=O)c1ccccc1C(=O)Nc1ccccc1OC	–	–	–	–	–	54.0	·	·	GRK2 confirm 2=–;FAM quench CP2=–
CC1=C(/C=C/C(C)=C/C=C/C(C)=C/CO)C(C)(C)CCC1	–	–	–	–	–	86	–	–
COc1ccc(-c2cnc3c(c2)C(=O)N([C@@H](C)CO)C[C@H](C)[C@H](CN(C)Cc2cccnc2)O3)cc1	·	·	·	·	–	·	·	·
Nc1nc(SCC(=O)NCc2ccco2)[nH]c(=O)c1-c1ccccc1	–	–	–	–	–	–	·	·	GRK2 confirm 2=–;FAM quench CP2=–
COc1ccccc1S(=O)(=O)n1cc(Cc2ccccc2)c(N)n1	·	–	–	–	–	74.0	–	–
O=C(NCc1ccc(Cl)cc1)c1cc(S(=O)(=O)N2CCCCC2)c[nH]1	–	–	–	–	–	43	–	–
CCOC(=O)C1=C(C(F)(F)F)Nc2ncnn2C1c1cc(OC)ccc1OC (stereo not drawn)	–	–	–	–	–	–	·	·
Cc1ccc2c(c1)Oc1ccc(NC(=O)CCl)cc1C(=O)N2	–	–	–	–	–	41	–	–
O=S(=O)(Nc1ccc2cn[nH]c2c1)c1ccc(C(F)(F)F)cc1	–	–	–	–	–	–	·	·
O=C(NCCc1ccc(F)cc1)c1cccc2c1C(=O)c1ccc(N3CCC(Cc4ccccc4)CC3)cc1S2(=O)=O	–	·	–	·	–	–	–	–
SMILES	CAL PDZ FP-1	Tn6 DDE FP	CAL PDZ FP-2	Tn7 DDE FP	ARNT-TACC3 inh	GRK2 aptamer HTS	GRK2 CP1	FAM quench CP1	others
COc1ccccc1NC(=O)N1C[C@H](O)COC[C@@H]2O[C@@H](CC(=O)NCCc3ccccc3)CC[C@H]21	·	·	·	·	–	·	·	·
COc1ccc(CCNC(=O)c2ccc(Br)o2)cc1Br	·	–	·	–	·	·	·	·
COc1ccc(NC(=O)CSc2nc3ccccc3c3nc4ccccc4n23)cc1	–	–	–	–	–	–	–	–
O=C(Nc1ncn[nH]1)C(F)(F)C(F)F	–	–	–	–	–	–	·	·
O=C(CSc1nc2[nH]ncc2c(=O)n1-c1ccccc1Br)NCc1ccco1	–	–	–	–	–	–	·	·	GRK2 confirm 2=–;FAM quench CP2=–
COc1cccc(CC2(CO)CCCN(Cc3cn[nH]c3-c3cc(C)ccc3C)C2)c1 (stereo not drawn)	·	–	–	–	–	–	–	–
C#CCSc1nc2sc3c(c2c(=O)n1C)CCC3	–	–	–	–	–	55	53	–	Aptamer quench 1=–;GRK2 confirm 2=67;Aptamer quench3=–;FAM quench CP2=–;FAM quench DR=–
COc1ccc(C2c3c(nc[nH]c3=O)Oc3nc[nH]c(=O)c32)cc1	–	·	–	·	–	–	·	·
COc1ccccc1NC(=O)Cc1nnc(SCC(=O)NC2CCCC2)n1C	·	–	–	–	·	–	·	·
CCCCNC(=O)N1CCN(C(=O)c2ccco2)CC1	–	–	–	–	–	–	·	·
Cc1cccc(C)c1NC(=S)NNc1ncc(C(F)(F)F)cc1Cl	–	–	–	–	–	48	–	–
CO[C@H]1CN(C)C(=O)c2cc(NC(=O)NC3CCCCC3)ccc2OC[C@@H](C)N(CC2CC2)C[C@H]1C	·	·	·	·	–	·	·	·
Cc1cccc(N2CCN(C(=O)CCS(=O)(=O)c3ccc(Br)cc3)CC2C)c1 (stereo not drawn)	–	–	–	–	·	78	57	–	Aptamer quench 1=–;FAM quench DR=–
CC(C)NC(=O)Nc1ccc2c(c1)C(=O)N([C@@H](C)CO)C[C@H](C)[C@H](CN(C)C(=O)NC1CCCCC1)OCCCC[C@H](C)O2	·	·	·	·	–	·	·	·
O=C(NC1CCN(Cc2ccc3ccccc3c2)CC1)c1ccccc1	–	–	–	–	–	–	·	·

Assay outcomes as filed in PubChem.
